Screening results: PubChem BioAssay, The Scripps Research Institute Molecular Screening Center
An excerpt weighted towards active compounds, which were near 3.9% of everything screened.
CHRM1 agonist: agonists of human M1 muscarinic receptor. P11229. CHO-K1 hM1, Fluo-8 calcium fluorescence, agonist mode; 0% DMSO, 100% acetylcholine EC100. activation, % at 3 µM. actives 0.33% (n = 360,000). AID 588814;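 active means activation above the run's mean compound activation plus 3 SD, cut at about 16% in these data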;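 further: peak over basal fluorescence ratio within a 140 s kinetic read after compound addition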
m5-HT2A agonist: activates the mouse 5-HT2A serotonin receptor. activation, % at 7.6 µM. P35363. AID 624169. CHO-K1 mHTR2A beta-arrestin complementation, luminescence; percent of 30 µM serotonin response. actives 0.66% (n = 360,000);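 active means activation above a run cutoff, the mean activation of all tested compounds plus 3 SD, cut at about 14% in these data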;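 further: 0% = plate median of compound wells and 100% = 30 µM serotonin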
Target sequence (P35363 whole entry, looked up): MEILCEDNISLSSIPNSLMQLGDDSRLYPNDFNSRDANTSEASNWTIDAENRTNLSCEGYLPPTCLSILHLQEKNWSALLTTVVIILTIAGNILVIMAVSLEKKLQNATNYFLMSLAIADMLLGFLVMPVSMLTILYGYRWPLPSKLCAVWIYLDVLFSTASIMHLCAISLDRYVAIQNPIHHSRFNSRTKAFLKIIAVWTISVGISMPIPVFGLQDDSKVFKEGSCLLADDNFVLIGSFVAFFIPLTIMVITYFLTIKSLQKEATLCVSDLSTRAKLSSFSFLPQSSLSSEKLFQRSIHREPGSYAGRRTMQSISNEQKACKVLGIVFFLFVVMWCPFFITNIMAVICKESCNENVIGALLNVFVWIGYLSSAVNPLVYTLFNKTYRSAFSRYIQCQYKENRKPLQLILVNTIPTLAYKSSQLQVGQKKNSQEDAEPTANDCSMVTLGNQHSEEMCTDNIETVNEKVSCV
CHRM1 antagonist: antagonists of human M1 muscarinic receptor; inhibition, % at 3 µM; actives 1.3% (n = 360,000); P11229; CHO-K1 hM1, Fluo-8 calcium fluorescence, ACh EC80 antagonist;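 active means percent inhibition above its own plate's cutoff, namely the mean of that plate's compound wells plus 3 SD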;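 further: peak over basal fluorescence ratio during 140 s after agonist addition; 0% = ACh EC80 plus DMSO and 100% = DMSO alone without agonist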
TAAR1 ag: human TAAR1 agonism; Q96RJ0; CHO RD-HGA16 TAAR1, Fluo-8 calcium fluorescence; vehicle wells 0%, saturating PEA agonist 100%; activation, % at 3 µM; actives 0.99% (n = 360,000);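 active means activation above the mean activation of all test compounds in the run plus 3 SD, cut at about 38% in these data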
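Assay system: CHO-derived RD-HGA16 cells with stable Gα16 and human TAAR1; timing: 17-24 h seeding, 75 min 37 °C dye, 30 min RT; read-out: % activation from peak over basal fluorescence ratio, DMSO-to-PEA scaled; measured by: kinetic Fluo-8 calcium fluorescence; benchmarks: low control DMSO, high control PEA (EC100); doses: 3 µM single concentration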
TAAR1 antagonist: human TAAR1 antagonism; AID 624466; actives 1.5% (n = 360,000); CHO RD-HGA16 TAAR1, Fluo-8 calcium fluorescence, antagonist; inhibition, % at 3 µM; Q96RJ0;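 active means inhibition above a per-plate cutoff, the mean inhibition of test compounds on that plate plus 3 SD, cut at about 49% in these data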;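 further: 0% = DMSO plus EC80 beta-PEA response and 100% = DMSO alone without agonist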
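Assay system: CHO-derived RD-HGA16 cells stably expressing human TAAR1 plus Gα16. Timing: 140 s kinetic read after compound, 140 s after agonist. Technique: kinetic Fluo-8 calcium fluorescence measurement. Measure: % inhibition of agonist calcium response.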
M1 PAM: human CHRM1 positive allosteric modulation | P11229 | CHO-K1 hM1, Fluo-8 calcium fluorescence, ACh EC20; 0% = ACh EC20, 100% = maximal ACh | activation, % at 3 µM | actives 0.088% (n = 360,000) | AID 588819; in the data active means activation above about 19%, passing the limit was not always enough
TAAR1 ag confirm: confirmation of human TAAR1 agonists. shares compounds with TAAR1 ag. CHO RD-HGA16 TAAR1, Fluo-8 calcium fluorescence; scaled: DMSO 0%, maximal phenethylamine 100%. activation, % at 3 µM. actives 82% (n = 2,400). AID 651783;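 active means activation above a cutoff set at the run's mean compound activation plus 3 SD, cut at about 39% in these data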
Ga16 ag counter: counter-screen for TAAR1 agonists: nonselective agonists in parental cells; shares compounds with TAAR1 ag; CHO-Ga16 parental, Fluo-8 calcium fluorescence; normalized to maximal ATP response, DMSO zero; activation, % at 3 µM; actives 50% (n = 2,400);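 active means activation above the run cutoff, the mean activation over all tested wells plus 3 SD, cut at about 12% in these data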;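 further: 0% = DMSO wells and 100% = maximal ATP response on the peak over basal ratio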
TAAR1 desens: TAAR1 response desensitization, agonist counter-screen; CHO RD-HGA16 hTAAR1, Fluo-8 calcium, beta-PEA response inhibition; inhibition, % at 3 µM; shares compounds with TAAR1 ag; actives 46% (n = 2,400);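 active means inhibition above the run cutoff, the mean inhibition of all test compounds plus 3 SD, cut at about 49% in these data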;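 further: beta-PEA stimulus applied at its EC80; loss of beta-PEA calcium signal after compound pretreatment read as receptor desensitization; 0% = DMSO with beta-PEA at EC80 and 100% = DMSO alone without agonist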
Ga16 antag count: nonselective Ga16 antagonist in TAAR1 agonist counter-screen. shares compounds with TAAR1 ag. AID 651952. actives 39% (n = 2,400). CHO-Ga16 ATP-induced calcium, Fluo-8 fluorescence. inhibition, % at 3 µM;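 active means inhibition above the plate's mean compound inhibition plus 3 SD, computed per plate, cut at about 22% in these data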;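 further: 0% = EC80 ATP with DMSO and 100% = DMSO wells without ATP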
* = called active by the depositor; / = not tested or not shown.

SMILES	CHRM1 agonist	m5-HT2A agonist	CHRM1 antagonist	TAAR1 ag	TAAR1 antagonist	M1 PAM	TAAR1 ag confirm	Ga16 ag counter	TAAR1 desens	Ga16 antag count
Cc1nn(C(C)C(=O)NCCCN2CCCCC2C)c(=O)c2c1sc1ccccc12 (configuration not stated)	-14	-7	-9	-1	-15	-2	/	/	/	/
Cc1cccc(C(=O)OCC(=O)NN2C(=O)NC3(CCC(C)CC3)C2=O)c1O (configuration not stated)	-2	11	-7	0	5	4	/	/	/	/
COc1ccc2ccccc2c1CN1CCN(c2ncc(Cc3ccccc3)cn2)CC1	/	/	/	1	-70	/	/	/	/	/
CC(=O)n1cc([C@H]2C=C(C(N)=O)O[C@@H](OCc3ccc(CO)cc3)C2)c2ccccc21	23*	1	21	78*	81*	-10	74*	34*	66*	39*
NCc1c(O)ccc2ccccc12	/	/	/	/	/	/	/	2	/	7
Oc1ccc(Br)cc1/C=N/NC(=S)NCCc1ccccc1	-7	-2	1	58*	21	-5	74*	41*	45	47*
CC(C)=NNc1nc2c(c(=O)[nH]c(=O)n2C)n1CCc1ccccc1	-6	0	0	47*	-13	2	37	2	3	18
CC(C)[C@H](NC(=O)c1ccc(Cl)c(Cl)c1)C(=O)N1CCC[C@H]1C(=O)NCCc1ccccc1Cl	/	/	/	53*	80*	/	82*	0	98*	2
CC(C)c1ccc(OCCCN2CCC(C(O)(c3ccccc3)c3ccccc3)CC2)cc1	/	/	/	41*	46	/	59*	35*	59*	55*
CCOC(=O)CNC(=O)N(CCOC)CC1CCCN(C2Cc3ccccc3C2)C1 (configuration not stated)	-7	-1	-8	-1	-3	3	/	/	/	/
COc1ccc(/C=C/c2ccc3ccccc3[n+]2C)cc1OC	-6	-9	-14	/	/	4	/	/	/	/
COc1ccccc1CCNC(=O)Cc1cccs1	-2	-2	-35	21	-13	8	/	/	/	/
CCOc1cc(C(N)=O)cc(Br)c1OCc1ccccc1	-4	0	-10	-1	0	11	/	/	/	/
CN1CCc2c(sc(/N=C/c3c[nH]c4ccccc34)c2C#N)C1	-4	0	-13	5	-21	7	/	/	/	/
Cc1nn(CCCC(=O)NCCc2ccccc2)c(=O)c2nccn12	-2	-2	-13	44*	-34	4	66*	3	6	7
Cc1cccc(CSC(=N)N)c1	-8	-8	4	67*	40	4	93*	5	68*	6
Cc1[nH]c2ccccc2c1C(=O)CN1C(=O)NC(C)(c2ccc(Cl)cc2Cl)C1=O (configuration not stated)	27*	1	19	70*	55*	6	75*	39*	64*	48*
Cc1ccccc1OCc1nnc(SCC(=O)O)n1-c1cccc(Cl)c1	0	2	-15	5	-2	15	/	/	/	/
O=[N+]([O-])c1ccc(CN2CC(N3CCC(Cc4ccccc4)CC3)CS2(=O)=O)cc1 (configuration not stated)	3	2	5	4	47	-9	/	/	/	/
CCOc1ccc(CCNC(=O)CCC(=O)N2CCOc3ccccc32)cc1OCC	-4	2	-5	-1	1	6	/	/	/	/
Cc1[nH]c(=O)[nH]c(=O)c1CSCC(=O)OCC(=O)Nc1ccccn1	-3	3	-2	0	-31	1	/	/	/	/
NS(=O)(=O)c1ccc(CCNC(=O)CNCCc2ccccc2)cc1	-3	-2	-25	71*	18	16	90*	1	70*	4
O=C(c1cccs1)N1CCN(C2CCCCC2)CC1	-7	0	-9	4	-8	5	/	/	/	/
Nc1nc(N)c(C=Nc2ccc(Br)cc2)c(Nc2ccc(Br)cc2)n1	12	-4	-2	80*	-17	19	43*	19*	16	12
CC1CCCN(c2c([N+](=O)[O-])c(=O)oc3ccccc23)C1 (configuration not stated)	0	-2	-5	/	/	-1	/	4	/	4
SMILES	CHRM1 agonist	m5-HT2A agonist	CHRM1 antagonist	TAAR1 ag	TAAR1 antagonist	M1 PAM	TAAR1 ag confirm	Ga16 ag counter	TAAR1 desens	Ga16 antag count
O=C(O)c1nn(CCOc2cccc(Br)c2)c(=O)c2ccccc12	-3	-7	11	2	-7	-2	/	/	/	/
COc1ccc(C(=O)NNC(=S)NC(=O)c2cccc([N+](=O)[O-])c2)cc1	8	5	-14	66*	17	19	88*	64*	36	26*
CC1=CC2=NC(=O)/C(=C\c3cc(C)n(-c4ccc(F)cc4)c3C)C(=N)N2O1	-3	-2	3	43*	87*	0	5	8	50*	38*
NS(=O)(=O)c1ccc(CCNC(=S)NC(=O)c2ccccc2Br)cc1	-5	-7	5	3	16	-8	/	/	/	/
Cc1cc(/C=N/Nc2ncnc(N)c2[N+](=O)[O-])c(C)n1-c1ccccc1	13	-3	-20	73*	11	0	120*	49*	83*	16
CCN1C(=O)/C(=C/C=C2/Sc3ccccc3N2CCO)SC1=S	2	0	2	7	2	3	/	/	/	/
Cc1cc(C(=O)CSc2nnnn2-c2ccccc2)c(C)n1CCc1ccccc1	-1	-1	-6	58*	-3	5	99*	0	83*	11
Cc1nn(-c2ccccc2)cc1/C=N/O	-2	2	13	5	18	1	/	/	/	/
O=C(c1ccc(CN2CCc3ccccc3C2)cc1)N1CCc2ccccc2C1	-5	-1	-16	67*	-11	-2	64*	2	18	12
